From ChEMBL document CHEMBL1153967, “Discovery of substituted 4-anilino-2-arylpyrimidines as a new series of apoptosis inducers using a cell- and caspase-based high throughput screening assay. 2. Structure-activity relationships of the 2-aryl group” (Bioorg Med Chem Lett, 2009)
Active and inactive are the calls of the source. No cut-off for these calls is given here.

Legend:
[1] = test system: T47D; test: Induction of apoptosis in human T47D cells assessed as caspase activation after 48 hrs by HTS assay; assay type: functional, cell-based
How it was run: (§1)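 Cell-based caspase-3 activation HTS read with a proprietary fluorescent caspase-3 substrate in T47D, HCT116 and SNU398 cells. Compounds applied for 48 h, highest level 10 µM. EC50 reported as mean ± SEM of three or more experiments.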

[2] = test system: HCT-116; test: Induction of apoptosis in human HCT116 cells assessed as caspase activation after 48 hrs by HTS assay; assay type: functional, cell-based; conditions: HCT-116, 48 h; how it was run: as §1
[3] = test system: SNU-398; test: Induction of apoptosis in human SNU398 cells assessed as caspase activation after 48 hrs by HTS assay; assay type: functional, cell-based; conditions: SNU-398, 48 h; how it was run: as §1
[4] = Inhibition of tubulin polymerization up to 50 uM
[5] = test system: T47D; test: Growth inhibition of human T47D cells after 48 hrs; assay type: functional
How it was run: (§2)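 96-well growth-inhibition (GI50) format, run in parallel in T47D breast, HCT116 colon and SNU398 hepatocellular carcinoma cells.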

[6] = test system: HCT-116; test: Growth inhibition of human HCT116 cells after 48 hrs; assay type: functional; conditions: HCT-116, 48 h; how it was run: as §2
[7] = test system: SNU-398; test: Growth inhibition of human SNU398 cells after 48 hrs; assay type: functional; conditions: SNU-398, 48 h; how it was run: as §2
[8] = test system: T47D; test: Induction of apoptosis in human T47D cells assessed as accumulation at S phase at 0.05 uM after 48 hrs by flow cytometry analysis; assay type: functional
How it was run: (§3)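 T47D cells treated at 0.05 µM for 24 h or 48 h at 37 °C alongside untreated controls. Cells stained with propidium iodide and analysed by flow cytometry. Percentages in sub-G1, G1, S and G2/M read from DNA-content histograms.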

[9] = test system: T47D; test: Induction of apoptosis in human T47D cells assessed as accumulation at G1 phase at 0.05 uM after 24 hrs by flow cytometry analysis; assay type: functional; how it was run: as §3
[10] = test system: T47D; test: Induction of apoptosis in human T47D cells assessed as accumulation at G1 phase at 0.05 uM after 48 hrs by flow cytometry analysis; assay type: functional; how it was run: as §3
[11] = test system: T47D; test: Induction of apoptosis in human T47D cells assessed as accumulation at G2/M phase at 0.05 uM after 24 hrs by flow cytometry analysis; assay type: functional; how it was run: as §3
[12] = test system: T47D; test: Induction of apoptosis in human T47D cells assessed as accumulation at S phase at 0.05 uM after 24 hrs by flow cytometry analysis; assay type: functional; how it was run: as §3
[13] = test system: T47D; test: Induction of apoptosis in human T47D cells assessed as accumulation at G2/M phase at 0.05 uM after 48 hrs by flow cytometry analysis; assay type: functional; how it was run: as §3
[14] = test system: T47D; test: Induction of apoptosis in human T47D cells assessed as accumulation at subG1 phase at 0.05 uM after 24 hrs by flow cytometry analysis; assay type: functional; how it was run: as §3
[15] = Inhibition of tubulin polymerization
[16] = test system: T47D; test: Induction of apoptosis in human T47D cells assessed as accumulation at subG1 phase at 0.05 uM after 48 hrs by flow cytometry analysis; assay type: functional; how it was run: as §3

| Compound | EC50 [1] | EC50 [2] | EC50 [3] | also measured |
| --- | --- | --- | --- | --- |
| Oc1cccc(Nc2cc(C(F)(F)F)nc(-c3ccncc3)n2)c1 | 680 nM | 3100 nM |  |  |
| COc1cccc(Nc2cc(C(F)(F)F)nc(-c3cccnc3)n2)c1 | 340 nM | > 10000 nM | > 10000 nM | Activity [4]: inactive; GI50 [5]: 94 nM; GI50 [6]: > 10000 nM; GI50 [7]: 6400 nM |
| Oc1ccc(Cl)c(Nc2cc(C(F)(F)F)nc(-c3ccncc3)n2)c1 | 77 nM | 1100 nM |  |  |
| COc1cc(Nc2cc(C(F)(F)F)nc(-c3cnccn3)n2)cc(OC)c1 | 130 nM | > 10000 nM | > 10000 nM |  |
| COc1ccc(N2CCCCC2)c(Nc2cc(C(F)(F)F)nc(-c3cccnc3)n2)c1 | > 10000 nM | > 10000 nM | > 10000 nM |  |
| Cc1ccc(O)cc1Nc1cc(C(F)(F)F)nc(-c2ccncc2)n1 | 48 nM | 2000 nM |  |  |
| Oc1ccc(Cl)c(Nc2cc(C(F)(F)F)nc(-c3cccnc3)n2)c1 | 230 nM | > 10000 nM | > 10000 nM |  |
| Cc1ccc(O)cc1Nc1cc(C(F)(F)F)nc(-c2cccnc2)n1 | 87 nM | > 10000 nM | 5500 nM |  |
| COc1ccc(Cl)cc1Nc1cc(C(F)(F)F)nc(-c2cccnc2)n1 | 360 nM | 610 nM | 440 nM |  |
| Oc1cccc(Nc2cc(C(F)(F)F)nc(-c3cccnc3)n2)c1 | 970 nM | > 10000 nM | > 10000 nM |  |
| COc1ccc(OC)c(Nc2nc(-c3ccccn3)ncc2OC)c1 | > 10000 nM | > 10000 nM | > 10000 nM |  |
| Cc1ccc(O)cc1Nc1cc(C(F)(F)F)nc(-c2cnccn2)n1 | 190 nM | > 10000 nM | > 10000 nM |  |
| Cc1ccc(C)c(Nc2cc(C(F)(F)F)nc(-c3ccncc3)n2)c1 | 120 nM | 610 nM |  |  |
| Oc1ccc(Cl)c(Nc2cc(C(F)(F)F)nc(-c3cnccn3)n2)c1 | 560 nM | > 10000 nM | > 10000 nM |  |
| COc1ccc(Nc2cc(C(F)(F)F)nc(-c3ccncc3)n2)cc1 | > 10000 nM | > 10000 nM | > 10000 nM |  |
| COc1ccc(OC)c(Nc2cc(C(F)(F)F)nc(-c3cnccn3)n2)c1 | 48 nM | 410 nM | 280 nM |  |
| COc1ccc(Cl)c(Nc2cc(C(F)(F)F)nc(-c3cccnc3)n2)c1 | 140 nM | 930 nM | 820 nM |  |
| COc1ccc(Cl)c(Nc2cc(C)nc(N3CCOCC3)n2)c1 | > 10000 nM | > 10000 nM | > 10000 nM |  |
| COc1cccc(Nc2cc(C(F)(F)F)nc(-c3ccccc3)n2)c1 | > 10000 nM | > 10000 nM | > 10000 nM |  |

| Compound | EC50 [1] | EC50 [2] | EC50 [3] | also measured |
| --- | --- | --- | --- | --- |
| COc1cccc(Nc2cc(C(F)(F)F)nc(C3CCCCN3)n2)c1 (stereo not drawn) | > 10000 nM | > 10000 nM | > 10000 nM |  |
| COc1ccc(OC)c(Nc2cc(C(F)(F)F)nc(-c3cccnc3)n2)c1 | 24 nM | 170 nM | 130 nM | Activity [8]: 7%; Activity [9]: 32%; Activity [10]: 31%; Activity [11]: 53%; GI50 [5]: 95 nM; Activity [12]: 6%; Activity [13]: 43%; Activity [14]: 7%; GI50 [6]: 180 nM; IC50 [15]: 500 nM; Activity [16]: 19%; GI50 [7]: 68 nM |
| COc1ccc(C)cc1Nc1cc(C(F)(F)F)nc(-c2ccncc2)n1 | 76 nM | 160 nM |  |  |
| COc1ccc(OC)c(Nc2cc(-c3ccccn3)nc(-c3ccccn3)n2)c1 | 420 nM | 330 nM | 160 nM | GI50 [5]: 240 nM; GI50 [6]: 130 nM; GI50 [7]: 410 nM |
| COc1cc(Nc2cc(C(F)(F)F)nc(-c3ccncc3)n2)cc(OC)c1 | 34 nM | 240 nM |  | GI50 [5]: 36 nM; GI50 [6]: 270 nM; GI50 [7]: 270 nM |
| FC(F)(F)c1cc(Nc2cccc(Cl)c2)nc(-c2cccnc2)n1 | > 10000 nM | > 10000 nM | > 10000 nM |  |
| COc1cccc(Nc2nc(-c3ccccn3)ncc2OC)c1 | > 10000 nM | > 10000 nM | > 10000 nM |  |
| COc1ccc(Cl)c(Nc2cc(C(F)(F)F)nc(-c3c(Cl)cncc3Cl)n2)c1 | > 10000 nM | > 10000 nM | > 10000 nM |  |
| COc1ccc(Oc2ccccc2)cc1Nc1cc(C(F)(F)F)nc(-c2cccnc2)n1 | 1500 nM | 3300 nM | 5000 nM |  |
| FC(F)(F)c1cc(Nc2cccc(-c3ccccc3)c2)nc(-c2cccnc2)n1 | > 10000 nM | > 10000 nM | > 10000 nM |  |
| COc1cccc(Nc2cc(C(F)(F)F)nc(-c3ccccn3)n2)c1 | 360 nM | 6000 nM | 3700 nM |  |
| COc1cc(Nc2cc(C(F)(F)F)nc(-c3cccnc3)n2)cc(OC)c1 | 82 nM | 2900 nM | 1400 nM | GI50 [5]: 61 nM; GI50 [6]: 1300 nM; GI50 [7]: 1000 nM |
| COc1ccc(Nc2cc(C(F)(F)F)nc(-c3cccnc3)n2)cc1 | > 10000 nM | > 10000 nM | > 10000 nM |  |
| COc1ccc(C)c(Nc2cc(C(F)(F)F)nc(-c3ccncc3)n2)c1 | 25 nM | 120 nM |  |  |
| COc1ccc(C)cc1Nc1cc(C(F)(F)F)nc(-c2cccnc2)n1 | 96 nM | 130 nM | 130 nM |  |
| COc1ccc(OC)c(Nc2cc(C(F)(F)F)nc(-c3ccccn3)n2)c1 | 18 nM | 190 nM | 110 nM |  |
| COc1ccc(Cl)c(Nc2cc(C(F)(F)F)nc(-c3ccncc3)n2)c1 | 100 nM | 960 nM |  |  |
| COc1cccc(Nc2cc(C(F)(F)F)nc(-c3ccncc3)n2)c1 | 1300 nM | > 10000 nM | > 10000 nM |  |
